The source of these data is ChEMBL document CHEMBL1138563, “Synthesis and in vitro antimicrobial activity of some novel substituted benzimidazole derivatives having potent activity against MRSA” (2009).

What all share (assay type): functional
The test system of assay [1] is Staphylococcus aureus. The experiment in a line: Antimicrobial activity against methicillin-resistant Staphylococcus aureus ATCC […] by tube dilution method. An outline of the steps: (§1)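 Tube dilution MIC assay. Compounds and standard drugs were dissolved in 50% DMSO–water as stock. The stock was diluted 4-fold with culture medium plus bacterial suspension to give the starting test concentration. That initial tube contained 12.5% DMSO, so no data were taken from it. The MIC was then read across the dilution series.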

In a further assay the test system is Bacillus subtilis. The experiment in a line: Antimicrobial activity against Bacillus subtilis ATCC 6633 by tube dilution method. An outline of the steps: (§2)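 Tube dilution MIC determination. Test agents and reference drugs are dissolved as a stock in 50% DMSO–water, then diluted 4-fold with culture medium plus inoculum. The first dilution (12.5% DMSO) is excluded from scoring. The read-out is the minimum inhibitory concentration.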

The subject of the next assay is Candida albicans. The experiment in a line: Antimicrobial activity against Candida albicans ATCC 10145 by tube dilution method. In short, it runs like this:
as §2

The subject of the next assay is Escherichia coli. The experiment in a line: Antimicrobial activity against Escherichia coli ATCC 25922 by tube dilution method. In short, it runs like this: as §2
Assay [2] relates to Staphylococcus aureus. The experiment in a line: Antimicrobial activity against methicillin-resistant Staphylococcus aureus isolates by tube dilution method. An outline of the steps: as §1
Assay [3] deals with Staphylococcus aureus. Nature of the assay: Antimicrobial activity against Staphylococcus aureus ATCC 25923 by tube dilution method. An outline of the steps: as §1

SMILES strings stand for the structures. In brackets after ≈: the same amount, converted by molar mass.

A word on the MIC: it is the lowest concentration found to suppress growth. Higher therefore signals a need for much substance. Consider `CC(C)(C)c1ccc(-c2nc3cc(Cl)c(Cl)cc3n2C2CCCC2)cc1`, for which the minimal inhibitory concentration (MIC) against Staphylococcus aureus [1] is 25 µg/mL (≈ 64.5 µM); against Bacillus subtilis, 25 µg/mL (≈ 64.5 µM); against Candida albicans it was 25 µg/mL (≈ 64.5 µM); against Escherichia coli it was 50 µg/mL (≈ 129 µM); against Staphylococcus aureus [2] it was 25 µg/mL (≈ 64.5 µM); in the assay on Staphylococcus aureus [3], 6.25 µg/mL (≈ 16.1 µM).
In the case of `Nc1nc2cc(Cl)ccc2n1C1CCCC1`, the MIC is 50 µg/mL (≈ 212 µM) with Staphylococcus aureus [1]; 25 µg/mL (≈ 106 µM) against Bacillus subtilis; 25 µg/mL (≈ 106 µM) against Candida albicans; 50 µg/mL (≈ 212 µM) against Escherichia coli; 50 µg/mL (≈ 212 µM) in the assay with Staphylococcus aureus [2]; 25 µg/mL (≈ 106 µM) against Staphylococcus aureus [3].
`COc1ccc(-c2nc3cc(Cl)c(Cl)cc3n2C2CCCC2)cc1`: the MIC with Staphylococcus aureus [1] turned out to be 25 µg/mL (≈ 69.2 µM); in the assay with Bacillus subtilis, 50 µg/mL (≈ 138 µM); in the assay with Candida albicans, 6.25 µg/mL (≈ 17.3 µM); with Escherichia coli it was 50 µg/mL (≈ 138 µM); in the assay with Staphylococcus aureus [2], 25 µg/mL (≈ 69.2 µM); in the assay with Staphylococcus aureus [3], 25 µg/mL (≈ 69.2 µM).
Regarding `Clc1ccc2c(c1)nc(-c1ccc(OCc3ccccc3)cc1)n2C1CCCC1`, the MIC against Staphylococcus aureus [1] is 6.25 µg/mL (≈ 15.5 µM); against Bacillus subtilis, 50 µg/mL (≈ 124 µM); with Candida albicans it was 25 µg/mL (≈ 62 µM); against Escherichia coli, 50 µg/mL (≈ 124 µM); with Staphylococcus aureus [2], 6.25 µg/mL (≈ 15.5 µM); in the assay with Staphylococcus aureus [3], 3.12 µg/mL (≈ 7.74 µM).
As to `Clc1cc2nc(-c3ccc4ccccc4c3)n(C3CCCC3)c2cc1Cl`, the MIC against Staphylococcus aureus [1] came out at 25 µg/mL (≈ 65.6 µM); in the assay with Bacillus subtilis it was 12.5 µg/mL (≈ 32.8 µM); against Candida albicans it was 12.5 µg/mL (≈ 32.8 µM); with Escherichia coli, 50 µg/mL (≈ 131 µM); against Staphylococcus aureus [2], 25 µg/mL (≈ 65.6 µM); against Staphylococcus aureus [3], 50 µg/mL (≈ 131 µM).
As to `O=[N+]([O-])c1cccc(-c2nc3cc(Cl)ccc3n2C2CCCC2)c1`, the MIC worked out at 50 µg/mL (≈ 146 µM) in the assay with Staphylococcus aureus [1]; 25 µg/mL (≈ 73.1 µM) against Bacillus subtilis; 12.5 µg/mL (≈ 36.6 µM) in the assay on Candida albicans; 50 µg/mL (≈ 146 µM) against Escherichia coli; 50 µg/mL (≈ 146 µM) with Staphylococcus aureus [2]; 50 µg/mL (≈ 146 µM) in the assay with Staphylococcus aureus [3].
With `COc1ccc(-c2nc3cc(Cl)ccc3n2C2CCCC2)cc1`, the MIC is 50 µg/mL (≈ 153 µM) in the assay with Staphylococcus aureus [1]; 25 µg/mL (≈ 76.5 µM) in the assay on Bacillus subtilis; 12.5 µg/mL (≈ 38.2 µM) against Candida albicans; 25 µg/mL (≈ 76.5 µM) in the assay with Escherichia coli; 50 µg/mL (≈ 153 µM) with Staphylococcus aureus [2]; 50 µg/mL (≈ 153 µM) in the assay on Staphylococcus aureus [3].
Consider `CN(C)c1ccc(-c2nc3cc(Cl)ccc3n2C2CCCC2)cc1`, for which the MIC in the assay on Staphylococcus aureus [1] was 25 µg/mL (≈ 73.6 µM); against Bacillus subtilis it was 25 µg/mL (≈ 73.6 µM); in the assay on Candida albicans, 12.5 µg/mL (≈ 36.8 µM); in the assay on Escherichia coli, 50 µg/mL (≈ 147 µM); against Staphylococcus aureus [2], 25 µg/mL (≈ 73.6 µM); in the assay on Staphylococcus aureus [3], 12.5 µg/mL (≈ 36.8 µM).
Turning to `CC1(C)S[C@@H]2[C@H](NC(=O)[C@H](N)c3ccccc3)C(=O)N2[C@H]1C(=O)OCOC(=O)[C@@H]1N2C(=O)C[C@H]2S(=O)(=O)C1(C)C` [SULTAMICILLIN], the minimum inhibitory concentration (MIC) came to 25 µg/mL (≈ 42 µM) in the assay on Staphylococcus aureus [1], 0.78 µg/mL (≈ 1.31 µM) with Bacillus subtilis, 25 µg/mL (≈ 42 µM) against Staphylococcus aureus [2] and 0.39 µg/mL (≈ 0.656 µM) against Staphylococcus aureus [3].
With `Clc1cc2nc(-c3ccc4ccccc4c3)[nH]c2cc1Cl`, the minimum inhibitory concentration (MIC) in the assay on Staphylococcus aureus [1] worked out at 50 µg/mL (≈ 160 µM); in the assay on Bacillus subtilis it was 25 µg/mL (≈ 79.8 µM); against Candida albicans, 25 µg/mL (≈ 79.8 µM); in the assay with Escherichia coli, 50 µg/mL (≈ 160 µM); against Staphylococcus aureus [2], 50 µg/mL (≈ 160 µM); against Staphylococcus aureus [3], 50 µg/mL (≈ 160 µM).
Regarding `CC1(C)S[C@@H]2[C@H](NC(=O)[C@H](N)c3ccccc3)C(=O)N2[C@H]1C(=O)O` [AMPICILLIN], the minimal inhibitory concentration (MIC) against Staphylococcus aureus [1] was determined as 50 µg/mL (≈ 143 µM); in the assay on Staphylococcus aureus [2], 50 µg/mL (≈ 143 µM); against Staphylococcus aureus [3] it was 0.78 µg/mL (≈ 2.23 µM).
Regarding `Fc1ccc(-c2nc3cc(Cl)c(Cl)cc3n2C2CCCC2)cc1`, the MIC against Staphylococcus aureus [1] is 50 µg/mL (≈ 143 µM); in the assay with Bacillus subtilis it was 50 µg/mL (≈ 143 µM); against Candida albicans, 25 µg/mL (≈ 71.6 µM); with Escherichia coli, 25 µg/mL (≈ 71.6 µM); against Staphylococcus aureus [2] it was 50 µg/mL (≈ 143 µM); with Staphylococcus aureus [3], 25 µg/mL (≈ 71.6 µM).
On to `CC(C)Nc1nc2cc(Cl)c(Cl)cc2n1C1CCCC1`, for which the minimum inhibitory concentration (MIC) against Staphylococcus aureus [1], with Bacillus subtilis, against Candida albicans, in the assay with Escherichia coli, with Staphylococcus aureus [2] and with Staphylococcus aureus [3] was 50 µg/mL (≈ 160 µM) in each case.
Consider `CCOc1cc2c(cc1Cl)nc(-c1ccc(OC(C)=O)cc1)n2C1CCCC1`, for which the MIC against Staphylococcus aureus [1] is 50 µg/mL (≈ 125 µM); with Bacillus subtilis, 25 µg/mL (≈ 62.7 µM); against Candida albicans, 6.25 µg/mL (≈ 15.7 µM); in the assay with Escherichia coli, 50 µg/mL (≈ 125 µM); against Staphylococcus aureus [2], 50 µg/mL (≈ 125 µM); against Staphylococcus aureus [3], 50 µg/mL (≈ 125 µM).
With `CC(C)(C)c1ccc(-c2nc3cc(Cl)c(Cl)cc3[nH]2)cc1`, the MIC is 3.12 µg/mL (≈ 9.77 µM) against Staphylococcus aureus [1]; 6.25 µg/mL (≈ 19.6 µM) against Bacillus subtilis; 12.5 µg/mL (≈ 39.2 µM) with Candida albicans; 50 µg/mL (≈ 157 µM) in the assay with Escherichia coli; 3.12 µg/mL (≈ 9.77 µM) against Staphylococcus aureus [2]; 3.12 µg/mL (≈ 9.77 µM) in the assay on Staphylococcus aureus [3].
Consider `CC(=O)Oc1ccc(-c2nc3cc(Cl)c(Cl)cc3n2C2CCCC2)cc1`, for which the MIC against Staphylococcus aureus [1] worked out at 50 µg/mL (≈ 128 µM); with Bacillus subtilis, 25 µg/mL (≈ 64.2 µM); against Candida albicans, 12.5 µg/mL (≈ 32.1 µM); in the assay on Escherichia coli, 25 µg/mL (≈ 64.2 µM); with Staphylococcus aureus [2], 50 µg/mL (≈ 128 µM); in the assay on Staphylococcus aureus [3], 50 µg/mL (≈ 128 µM).
Take `Clc1cc2ncn(C3CCCC3)c2cc1Cl`: the MIC was 6.25 µg/mL (≈ 24.5 µM) against Staphylococcus aureus [1]; 12.5 µg/mL (≈ 49 µM) with Bacillus subtilis; 12.5 µg/mL (≈ 49 µM) in the assay on Candida albicans; 50 µg/mL (≈ 196 µM) against Escherichia coli; 6.25 µg/mL (≈ 24.5 µM) with Staphylococcus aureus [2]; 6.25 µg/mL (≈ 24.5 µM) with Staphylococcus aureus [3].
The compound `OC(Cn1cncn1)(Cn1cncn1)c1ccc(F)cc1F` [FLUCONAZOLE] came in with an MIC in the assay with Candida albicans of 1.56 µg/mL (≈ 5.09 µM).
